High-throughput results as filed in PubChem.
Rows were chosen to be rich in hits. Some 3.8% of all compounds tested hit in one or more screens of this group.
KCNQ1 act: potentiators or activators of human KCNQ1 potassium channel; B-score at 10 µM; CHO-K1 KCNQ1, thallium flux FluxOR fluorescence; hits give high values; AID 2648; P51787; 310,000 tested, 0.35% active;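 active = fluorescence ratio B-score, a plate-corrected score, at least three library SD, with initial intensity B-score within 5 SD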
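Schedule – 37 °C overnight plating, 90-min dark dye load, 20-min compound pretreatment · System – stable KCNQ1 CHO-K1 line · Probe or stimulus – thallium- and potassium-containing depolarizing buffer · Measured by – kinetic FluxOR fluorescence, 10 s baseline plus 110 s post-stimulus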
hERG rescue: hERG (human) protection from proarrhythmic block. Q12809. CHO-hERG, FluxOR thallium flux, dofetilide IC70 present. activation (rescue from dofetilide block), less the hit threshold, % at 10 µM. 310,000 tested, 0.51% active;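 active = activation above the mean of controls blocked by dofetilide plus 5 SD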;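 note: thallium influx through hERG after potassium depolarization seen as dye fluorescence rise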
KCNK9 inh-1: human KCNK9 channel inhibition; AID 488922; 310,000 tested, 1.2% active; B-score at 10 µM; HEK293 KCNK9, FluxOR thallium flux fluorescence; hits give low values;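 active = ratio B-score over 3 SD below the library mean, with starting fluorescence within 5 SD of its mean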;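 note: negative B-score means less thallium flux so channel inhibition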
KCNQ1 inh: inhibitors of human KCNQ1 potassium channel; CHO-K1 KCNQ1, FluxOR thallium flux fluorescence; hits give high values; P51787; B-score at 10 µM; 310,000 tested, 1.3% active;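 active = compounds whose thallium flux B-score, printed positive for inhibition, exceeds three library SD while starting fluorescence stays within three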;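 note: channel opened by potassium depolarization with thallium stimulus after 20 min compound exposure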
Kir21 inh: blocks the mouse Kir2.1 inward-rectifier potassium channel; HEK293-Kir2.1, FluxOR thallium flux fluorescence; hits give low values; B-score at 10 µM; P35561; 310,000 tested, 0.85% active;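 active = fluorescence ratio B-score at or below minus 3 SD of library scores, with starting-brightness B-score within 2 SD, cut at about -4.2 in these data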;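 note: channel flux triggered by added potassium and thallium sulfate stimulus; B-score of peak minus minimum fluorescence over baseline after thallium stimulus; more negative B-score means stronger Kir2.1 block with less thallium influx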
Target sequence (P35561 whole entry, looked up): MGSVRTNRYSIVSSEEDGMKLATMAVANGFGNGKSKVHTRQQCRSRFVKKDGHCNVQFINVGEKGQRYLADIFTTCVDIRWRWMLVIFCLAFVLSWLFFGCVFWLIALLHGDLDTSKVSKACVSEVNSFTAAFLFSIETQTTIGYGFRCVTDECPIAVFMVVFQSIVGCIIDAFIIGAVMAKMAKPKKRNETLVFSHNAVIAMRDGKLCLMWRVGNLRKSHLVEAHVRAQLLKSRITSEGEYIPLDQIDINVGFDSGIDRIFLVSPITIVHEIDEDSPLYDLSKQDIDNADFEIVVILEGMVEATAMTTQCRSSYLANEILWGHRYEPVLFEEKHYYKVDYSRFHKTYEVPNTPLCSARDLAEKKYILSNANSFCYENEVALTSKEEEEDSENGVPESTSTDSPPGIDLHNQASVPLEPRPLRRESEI
KCNK3 block: human KCNK3 channel inhibition, primary screen; O14649; CHO-KCNK3 thallium flux, FluxOR fluorescence; hits give low values; B-score at 10 µM; 340,000 tested, 0.84% active; AID 602410;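 active = B-score under library mean minus 4 SD, starting fluorescence ratio at most library mean plus 5 SD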;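 note: more negative B-score means stronger inhibition of thallium flux through KCNK3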
hERG ctr: counter-screen for Kir2.1 inhibitors: effect on human hERG | hERG-expressing cells, thallium flux | 320 tested, 20% active | inhibition, % at 10 µM | shares compounds with Kir21 inh | AID 2236;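 note: host cells are CHO cells stably expressing hERG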
KCNK9 inh-2: tests whether Kir2.1 inhibitors also affect human KCNK9. inhibition, % at 10 µM. shares compounds with Kir21 inh. 320 tested, 5% active. KCNK9-expressing cells, ion flux inhibition
Kir21 ephys inh: blocks mouse Kir2.1 current in automated electrophysiology | shares compounds with Kir21 inh | Kir2.1 cells, automated patch-clamp current inhibition | inhibition, % at 25 µM | 320 tested, 71% active | AID 463252
An asterisk follows results filed as active; i = inactive; · = no result given. Unless noted, the rule behind the calls is not given here.

SMILES	KCNQ1 act	hERG rescue	KCNK9 inh-1	KCNQ1 inh	Kir21 inh	KCNK3 block	hERG ctr	KCNK9 inh-2	Kir21 ephys inh
CCc1nc(C)cn1S(=O)(=O)c1cc(Br)ccc1OC	i	-14	i	i	-8.9*	i	i	i	64%*
CCN(CC)S(=O)(=O)c1ccc(NC(=O)COC(=O)CNS(=O)(=O)/C=C/c2ccccc2)cc1	i	-13	i	i	-0.36	i	·	·	·
CCCN(CCC)CC(=O)N1CC(=O)Nc2ccccc21	i	-2	i	i	0	i	·	·	·
COc1ccc(COC(=O)C2CCN(S(=O)(=O)c3ccc(F)cc3)CC2)cc1	i	-10	i	i	-0.84	i	·	·	·
CCCCN1CCc2c1nc1ccc(Br)cc1c2N	i	-25	i	i	-11*	i	i	i	12%*
COc1cc(CNCCc2ccc(F)cc2)ccc1OCc1ccc(Cl)nc1	i	-13	i	i	-8.2*	i	59%*	i	56%*
O=C(NC1CC2CCCC(C1)N2C(=O)Nc1ccc(Cl)c(C(F)(F)F)c1)C1CC1 (stereo unspecified)	i	-14	i	i	1.3	i	·	·	·
CSc1c(CC(=O)Nc2ccccc2)n(C)c2ccccc12	i	-6	i	i	0	i	·	·	·
COc1ccc(C(=O)CN2Cc3ccccc3C2=N)cc1	i	-3	i	i	-11*	i	65%*	i	i
COc1ccc(OC)c(C(=O)c2ccccn2)c1	i	-12	i	i	0.18	i	·	·	·
Cc1cc(C)nc(NC(=O)/C=C/c2ccc(Cl)cc2Cl)c1	i	-10	i	i	-2.1	i	·	·	·
COc1ccc(CCNCC(O)COc2ccc(OC)cc2C(C)(C)C)cc1 (stereo unspecified)	i	-10	i	i	-6.2*	i	61%*	i	i
COc1cccc(-c2ccc(NC(=O)C3CCCN(Cc4cnc(C)n4C)C3)cc2)c1 (stereo unspecified)	i	-20	i	i	-0.29	i	·	·	·
Cc1cccn2c(=O)c3cc(S(=O)(=O)c4ccc(Br)cc4)c(=N)n(C4CCCC4)c3nc12	i	-11	i	i	1.1	i	i	i	i
C=CCc1ccccc1OCCNCc1ccccc1	i	-11	i	i	-8.9*	i	i	i	75%*
CCc1nc(C)cn1S(=O)(=O)c1cc(Cl)c(OC)cc1Cl	i	-5	i	i	-10*	i	i	i	51%*
COc1cc(OC)c(OC)cc1CNc1cc(C)ccc1OC	i	-7	i	i	-5.8*	i	i	i	29%*
Cc1cccc(C)c1NC(=O)c1ccc(-n2cncn2)nc1	i	-3	i	i	1.2	i	·	·	·
COc1ccc(S(=O)(=O)Nc2cc(C(C)C)c(O)cc2C)cc1	i	-12	i	i	-1.3	i	·	·	·
CCN(c1ccccc1)S(=O)(=O)c1ccc(F)cc1	i	-6	i	i	-6.2*	i	i	i	37%*
COc1ccc(CCN2C(=O)c3cccc4cccc(c34)C2=O)cc1OC	i	-8	i	i	-0.03	i	·	·	·
CC(=O)c1ccc(N2CCN(C(=O)CCS(=O)(=O)c3ccc4c(c3)NC(=O)CS4)CC2)cc1	i	-10	i	i	0.13	i	·	·	·
CCOC(=O)C1CCN(Cc2c(O)ccc3ccccc23)CC1	i	-11	i	i	-7.6*	i	i	i	4.0%*
O=C(Nc1ccc2c(c1)OCO2)NC1CCN(Cc2ccccc2)CC1	i	-4	i	i	-1.3	i	·	·	·
O=C(c1ccc(Cl)c(Cl)c1)N1CCC(=O)N(C(COCc2ccc(Cl)cc2)Cc2ccccc2)CC1 (stereo unspecified)	i	-7	i	i	1.2	i	·	·	·
SMILES	KCNQ1 act	hERG rescue	KCNK9 inh-1	KCNQ1 inh	Kir21 inh	KCNK3 block	hERG ctr	KCNK9 inh-2	Kir21 ephys inh
CCOc1ccc(CN2CCC(Cc3ccccc3)CC2)cc1	i	-9	i	i	-5.8*	i	68%*	i	49%*
CC(C)Cn1c(=S)[nH]c2cc(C(=O)NCc3ccccc3F)ccc2c1=O	·	·	·	·	·	i	·	·	·
Cc1cccc(NC(=O)CSc2nnc(-c3ccccc3Br)o2)c1C	i	-4	i	i	1.3	i	·	·	·
N#Cc1ccc(OC(=O)C2CCN(C3=NS(=O)(=O)c4ccccc43)CC2)cc1	·	·	·	·	·	i	·	·	·
CC(=O)c1c(C)[nH]c(C(=O)Nc2ccc(C)c(S(=O)(=O)N(C)C)c2)c1C	i	-6	i	i	-5.3	i	·	·	·
Cc1ccc(NC(=O)COc2ccccc2CNC(C)(C)CC(C)(C)C)cc1	i	-19	i	8*	-6.3*	i	50%*	37%*	i
O=C(NNC(=O)c1cc(-c2ccncc2)nc2ccccc12)Nc1ccc(F)cc1	i	-8	i	i	1.1	i	·	·	·
COc1ccc(CNC(=O)CC2C(=O)NCCN2C2Cc3ccccc3C2)cc1 (stereo unspecified)	i	-14	i	i	1.4	i	·	·	·
COc1cccc(C(C)NC(=S)NCc2ccc(F)cc2)c1 (stereo unspecified)	i	-15	i	i	-6.8*	i	i	31%*	43%*
COc1ccc(C(=O)NCc2ccc(C)cc2)cc1S(=O)(=O)N1CCCc2ccccc21	i	-9	i	i	0.12	i	·	·	·
NS(=O)(=O)c1ccc(CCNCc2cc(Br)ccc2OCc2ccccc2F)cc1	i	-17	i	i	-6.3*	i	i	46%*	12%*
CN(C(=O)COc1cc(=O)n(C)c2ccccc12)c1cccc(Cl)c1	i	-14	i	i	0.48	i	·	·	·
Cc1ccc(OCC(O)CNCc2ccc(F)cc2)cc1 (stereo unspecified)	i	-8	i	i	-8.8*	i	i	i	77%*
S=C(c1ccc(-c2cccc(Cl)c2)o1)N1CCOCC1	i	-10	i	i	-2.3	i	·	·	·
CCCc1cc(=O)oc2c(C)c(OCC(=O)Nc3ccc(CN4CCOCC4)cc3)ccc12	i	-10	i	i	0.03	i	·	·	·
COC(=O)c1ccc(S(=O)(=O)c2ccc([N+](=O)[O-])cc2)cc1	i	-5	i	i	1.1	i	·	·	·
